Compound activity as filed in PubChem BioAssay.
Compounds with a hit are over-represented: about 0.74% of the library has one in this group of screens.
HKDC1 inhibitor – inhibitors of human hexokinase HKDC1; recombinant HKDC1, G6PDH/diaphorase resazurin coupled fluorescence; 340,000 compounds, 0.16% hits; inhibition, % at 20 µM; Q2TB90;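 active = inhibition above about 35% when tested at 20 µM, limit read from the data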
Target sequence (Q2TB90 whole entry, looked up): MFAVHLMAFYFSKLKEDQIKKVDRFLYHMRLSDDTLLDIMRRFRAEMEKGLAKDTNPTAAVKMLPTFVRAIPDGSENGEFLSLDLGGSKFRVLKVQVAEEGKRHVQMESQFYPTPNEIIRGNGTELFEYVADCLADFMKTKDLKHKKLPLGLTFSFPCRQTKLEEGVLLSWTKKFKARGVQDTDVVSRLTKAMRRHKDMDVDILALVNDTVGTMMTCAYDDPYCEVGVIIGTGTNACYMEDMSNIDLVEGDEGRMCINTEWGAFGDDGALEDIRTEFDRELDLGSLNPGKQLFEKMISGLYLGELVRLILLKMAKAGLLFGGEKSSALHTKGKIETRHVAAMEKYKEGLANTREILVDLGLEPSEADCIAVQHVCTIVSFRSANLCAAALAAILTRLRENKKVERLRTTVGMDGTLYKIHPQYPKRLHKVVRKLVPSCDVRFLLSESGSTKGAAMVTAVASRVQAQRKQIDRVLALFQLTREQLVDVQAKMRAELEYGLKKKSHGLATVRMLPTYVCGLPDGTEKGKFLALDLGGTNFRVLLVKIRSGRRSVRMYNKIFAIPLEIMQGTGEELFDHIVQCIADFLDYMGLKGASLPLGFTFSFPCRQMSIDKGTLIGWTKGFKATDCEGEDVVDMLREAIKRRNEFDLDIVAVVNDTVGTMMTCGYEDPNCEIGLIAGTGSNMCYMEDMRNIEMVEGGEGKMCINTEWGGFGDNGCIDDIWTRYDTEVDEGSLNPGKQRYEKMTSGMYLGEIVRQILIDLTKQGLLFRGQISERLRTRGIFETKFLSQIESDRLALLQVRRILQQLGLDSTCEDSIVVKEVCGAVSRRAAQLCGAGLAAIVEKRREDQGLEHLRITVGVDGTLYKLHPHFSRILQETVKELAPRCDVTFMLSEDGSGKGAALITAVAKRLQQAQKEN
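Assay system: in-house recombinant HK5 (HKDC1) enzyme. Input: HKDC1 at 5 µg/mL. Medium: Tris pH 8.0 buffer with MgCl2, Tween-20, BSA, BME. Dosing: single 20 µM dose. Schedule: 90 min reaction incubation at room temperature, dark. Signal: resazurin-to-resorufin fluorescence via G6PDH and diaphorase coupling, 525/613 nm. Controls: DMSO-enzyme wells negative, buffer-substituted wells positive.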
Arbovirus anti – antivirals against arbovirus infection; arbovirus infection cell-based antiviral screen; inhibition, % at 10 µM; 200,000 compounds, 0.37% hits; AID 1251; in the data active = inhibition above about 30%
Diaphorase act – activates diaphorase or chemically reduces, flagging diaphorase assay artifacts | 190,000 compounds, 0.005% hits | activation factor at 20 µM | Diaphorase/resazurin coupled assay, resorufin fluorescence, 16 min; stronger effect = higher value; 1 = vehicle wells, 0 = NADH-free wells;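 active = diaphorase activity raised at least twofold by the compound at 20 µM; inactive = activation factor below 2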
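Assay system: bacterial diaphorase enzyme (C. kluyveri) / Input: enzyme 0.07 U/mL final / Medium: 50 mM HEPES pH 7.4 with 4.542 mM MgCl2, 0.005% Tween 20 / Doses: single compound dose of 20 µM, 1% DMSO final / Incubation: 16 min enzyme reaction, ambient temperature / Signal: fluorescence, excitation 544 nm and emission 590 nm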
G6PDH CS – counter-screen for G6PDH assay hits: L. mesenteroides G6PDH inhibition; Purified L. mesenteroides G6PDH, diaphorase/resazurin coupled fluorescence, 45 min; 200,000 compounds, 0.12% hits; inhibition, % at 5 µM; in the data active = inhibition above about 50%
Diaphorase inh – counter-screen for diaphorase-based assays: diaphorase inhibitors and chemical oxidizers | diaphorase resazurin-to-resorufin fluorescence, NADH, 16 min; bacterial (C. kluyveri) enzyme, not human | 190,000 compounds, 0.69% hits | inhibition, % at 20 µM;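 active = primary screen inhibition at 20 µM above a set limit, cut at about 50% in these data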
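material = Clostridium kluyveri diaphorase enzyme | amount = 0.14 U/mL diaphorase, enzyme working solution | schedule = incubation 16 min, room temperature | detection = fluorescence of resorufin formed from resazurin, Ex 544/Em 590 nm | benchmarks = positive control minus NADH, DMSO neutral control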
HKDC1 act conf2 – confirmation of human HKDC1 activators. AID 504708. inhibition, % at 20 µM. 740 compounds, 14% hits. recombinant HKDC1, G6PDH/diaphorase resazurin fluorescence; stronger effect = lower value. shares compounds with HKDC1 inhibitor;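 active = inhibition at or below a set negative limit, negative inhibition meaning the enzyme was activated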
A number is an active result; 0 = inactive; - = no result given.

SMILES	HKDC1 inhibitor	Arbovirus anti	Diaphorase act	G6PDH CS	Diaphorase inh	HKDC1 act conf2
O=c1nc(/C=C/c2ccc(Cl)cc2Cl)cc(C(F)(F)F)[nH]1	35.1	-	-	-	-	0
CCN1C(=O)NC(=O)/C(=C/c2cc(C)n(-c3sc(C)c(C)c3C#N)c2C)C1=O	0	0	0	0	0	-
Cc1[nH]c2ccccc2c1C1=CCNCC1	0	46.0	0	0	0	-
CC1CCC(C)(NS(=O)(=O)OCC(Cl)(Cl)Cl)CC1 (configuration not stated)	37.8	-	-	-	-	0
Brc1ccc(C2N3CCCN23)cc1 (configuration not stated)	0	0	0	0	0	0
C=CCN1CCc2cccc3c2[C@H]1Cc1ccc(O)c(O)c1-3	0	-	-	-	-	-
Cc1ccc(CC2C(=O)N(C)C(=O)N(C)C2=O)s1	0	81.5	0	0	0	-
CC(=O)OC1C(=O)OCC23CCC4(C)OC4C2OC2CC(OC(=O)C=CC=CC(=O)OCCC1C)C3(C)C21CO1 (configuration not stated)	0	-	-	-	-	-
CC(=NNC(=S)N1CC2CCC(CC2)C1)c1nccs1	0	-	-	-	-	-42.1
C[C@]12CCC3C(CC[C@H]4[C@@H](O)[C@H](O)CC[C@]34C)C1CCC2=O (some centres not stated)	0	-	-	-	-	-
COc1cccc(-n2c(/C=C/c3ccc(O)c(O)c3)nc3ccccc3c2=O)c1	0	0	0	0	69.1	-
C=CCOc1ccc(CC2C(=O)N(C)C(=O)N(C)C2=O)cc1	0	0	0	0	0	-
Cc1ccc(C2N3CCCN23)cc1 (configuration not stated)	0	-	-	-	-	-
COc1ccc(/C=C/C=C2C(=O)NC(=S)NC2=O)cc1	0	-	-	-	-	-
CCN(CC)CCCNC(=O)c1c(O)c2ccccc2n(Cc2ccccc2)c1=O	83.3	0	0	0	0	-37.1
COc1cc(O)cc2c1cc([N+](=O)[O-])c1c(C(=O)O)cc3c(c12)OCO3	35.8	-	-	-	-	0
c1ccc2c(c1)[IH]c1ccccc1-2	0	-	-	-	-	-
COC(=O)C1=C(c2c(C)noc2C)C[C@@H]2CC[C@H]1N2C(=O)NCCNC(C)=O	0	-	-	-	-	-
CN[C@@H]1C[C@@H](c2ccc(Cl)c(Cl)c2)c2ccccc21	-	0	0	0	72.5	-
O=[N+]([O-])/C=C/c1c(Cl)cccc1Cl	0	-	-	-	-	-
C1=C(c2ccccc2)CCNC1	0	-	-	-	-	-
Nc1c(Br)cc2c3c(cccc13)-c1ccccc1-2	70.5	-	-	-	-	0
COc1cc2c(c(OC)c1OC)-c1ccc(SC)c(=O)cc1C(NC(C)=O)CC2 (configuration not stated)	0	-	-	-	-	-
O=C1NC(=S)NC(=O)C1=Cc1ccc2c(c1)CCN2CCCCl	59.0	-	-	-	-	0
COC(=O)C1=C(c2cccc(OCc3ccccc3)c2)C[C@@H]2CC[C@H]1N2C(=O)NCCN1CCOCC1	0	-	-	-	-	-
SMILES	HKDC1 inhibitor	Arbovirus anti	Diaphorase act	G6PDH CS	Diaphorase inh	HKDC1 act conf2
CCN(CC)CCNC(=O)c1c(O)c2ccccc2n(Cc2ccccc2)c1=O	0	0	0	0	0	-
O=C(O)c1cccc2c1NC(C(=O)O)C1CC(Sc3ccccc3[N+](=O)[O-])C(Cl)C21 (configuration not stated)	0	0	0	0	92.6	-
Cc1ccccc1N1C(=O)NC(=O)/C(=C\c2ccc3c(c2)CCCN3Cc2ccccc2)C1=O	35.1	0	0	0	0	0
COc1cc(/C=C/C(=O)c2c(O)n(CCc3ccccc3)c(=O)[nH]c2=O)ccc1O	0	46.2	0	0	0	-
CCOC(=O)c1c(-n2c(C)cc(C=C3C(=O)NC(=S)NC3=O)c2C)sc2c1CCCC2	58.6	0	0	0	0	0
O=C(/C=C/c1ccccc1)c1c(O)n(CCc2ccccc2)c(=O)[nH]c1=O	0	0	0	0	0	-
CC(NCc1ccc(Cl)c(Cl)c1)C(O)c1ccccc1 (configuration not stated)	0	0	0	0	0	-
c1ccc2c(c1)-c1cccc3cccc-2c13	0	-	-	-	-	-
CC(=O)c1c(C)n(Cc2ccccc2)c2ccc(O)cc12	0	-	-	-	-	-
CCOc1cc(C=C2C(=O)NC(=S)NC2=O)ccc1O	0	-	-	-	-	-
Cc1ccc(N2C(=O)NC(=O)/C(=C\c3cc(C)n(-c4sc5c(c4C#N)CCCC5)c3C)C2=O)cc1	66.1	0	0	0	0	0
Cc1cccc(CC(c2cccc(C)c2)N(C)C)c1 (configuration not stated)	0	-	-	-	-	-
O=P(O)(O)CN1CCNCCN(CP(=O)(O)O)CCNCC1	0	-	-	-	-	-
O=C1NC(=O)N(Cc2ccco2)C(=O)/C1=C/c1ccc(-c2cccc([N+](=O)[O-])c2)o1	36.9	0	0	0	0	-
CC[C@H](C)/C=C(C)/C=C/C1=CC2=C(Cl)C(=O)[C@](C)(OC(C)=O)C(=O)C2=CO1	58.9	-	-	-	-	0
CC(=O)c1ccc2c(c1)C1C(Cl)C(Sc3ccccc3[N+](=O)[O-])CC1C(C(=O)O)N2 (configuration not stated)	0	0	0	0	66.3	-
CC(=O)c1c(C)n(C2CCCCC2)c2ccc(O)cc12	0	0	0	0	50.5	-
